Here are results for 9 molecules from publication PMC6571994 (The Journal of General Physiology, 2019).

Entries after “also recorded” stand apart in the source; their conditions may differ. Like-named read-outs stand apart in the source and are kept apart here.

Data set [1] deals with iNicSnFR3a_PM expressed in HeLa cells. The experiment in a line: Time-resolved fluorescence, iNicSnFR3a_PM in transfected HeLa cells. The format is cell-based, human. The following applies: Fig. 5 E; normalized to nicotine (100 µM).
The test system of data set [2] is T. sp X513 OpuBC homologue. The data set is described as follows: Isothermal titration calorimetry with purified PBPs. The format is binding, Thermoanaerobacter sp X513.
In data set [3] the test system is iNicSnFR3a_ER expressed in HeLa cells. The data set is described as follows: Time-resolved fluorescence, iNicSnFR3a_ER in transfected HeLa cells. The format is cell-based, human. Conditions: Fig. 5 E; normalized to nicotine (100 µM).
Data set [4] relates to purified iNicSnFR3a. The experiment in a line: Fluorescence dose–response relations of purified iNicSnFR3a. The format is biochemical. Conditions: for sensitivity of iNicSnFR3a and iNicSnFR3b to other α4β2 agonists: unpublished data; for ΔFmax/F0: excitation 485 nm, 3× PBS, 25°C.
For a further data set, the system named is iNicSnFR3a. The experiment in a line: Stopped-flow kinetics of ligand binding to iNicSnFR3a.
Data set [5] relates to iNicSnFR3 biosensors targeted to the ER. The data set is classed as cell-based.
Data set [6] relates to _PM constructs in HeLa cells and hippocampal neurons. Conditions: applied [nicotine] ≤ 5 µM; mean ± SEM, n = 8 cells.
The test system of a further data set is iNicSnFR1. Conditions: read-out: apparent nicotine EC50.
For data set [7] the following is noted: cited from earlier work; for pKa: no reference printed; for logD7.4: ref Smith et al., 2012.
In data set [8] the test system is iNicSnFR3a_ER in human dopaminergic neurons.
The test system of data set [9] is iNiSnFR3a_Y357A_PM in HeLa cells. Conditions: concentrations ≤300 µM.
The conditions of data set [10]: cited from earlier work.
For data set [11], the system named is AAV_iNicSnFR3b_ER in cultured mouse hippocampal neurons.
Data set [12] concerns _ER constructs in HeLa cells and hippocampal neurons. Conditions: applied [nicotine] ≤ 5 µM; mean ± SEM, n = 8 cells.
Data set [13] deals with purified iNicSnFR3a. The data set is described as follows: Isothermal titration calorimetry with purified iNicSnFR3a. The data set is classed as binding. Conditions: PBS, 25°C. The procedure, abridged:
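Calorimetric titration: 100 µM protein in the cell titrated with 1 mM test ligand in PBS at 25°C. Binding isotherm yields equilibrium dissociation constant and stoichiometry (moles ligand per mole protein).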

For data set [14], the system named is AAV2/1.syn1.iNicSnFR3b_ER in cultured hippocampal neurons. The experiment in a line: Time-resolved fluorescence, iNicSnFR3b_ER in cultured hippocampal neurons. The format is cell-based, mouse. Conditions: compared with nicotine responses and with varenicline responses on the PM.
For data set [15], the system named is α4β2 nAChRs. Conditions: ref Turner et al., 2011; Marks et al., 2015; Govind et al., 2017; cited from earlier work.
The subject of data set [16] is α4β2 nAChRs. Conditions: cited from earlier work.
Data set [17] relates to iNicSnFR3a and iNicSnFR3b in HeLa cells and neurons. The data set is classed as cell-based.
The test system of the next data set is α7 nAChRs. Conditions: cited from earlier work.
Where [18] appears, read: ref Coe et al., 2005, Mihalak et al., 2006.

In the case of `CC(=O)OCC[N+](C)(C)C` [ACh, acetylcholine], the figures for the fluorescence increases result in [1] and in [3] were “comparable fluorescence increases” and “only nicotine evoked fluorescence increases”, respectively. The “binding to the purified protein” value in data set [2] is listed as “bind to this protein”.

`C[N+](C)(C)CCO` [choline]: the “binding to the purified protein” value in [2] is “bind to this protein”. Also, the “EC50 for choline relative to nicotine” value with purified iNicSnFR3a [4] (Fig. 2 C) is on record as “more than fourfold greater”.

Take `CN1C(=O)CC[C@H]1c1cccnc1` [cotinine]: the ΔF result in the data set with purified iNicSnFR3a [4] (Fig. 2 C) was “near-zero ΔF values”.

As to `O=c1cccc2n1C[C@@H]1CNC[C@H]2C1` [cytisine], the “sensitivity of iNicSnFR3a and iNicSnFR3b to other α4β2 agonists” value (shortened to “sensitivity of iNicSnFR3a and iNicSnFR3b”) with purified iNicSnFR3a [4] is on record as “less sensitive”.

Regarding `CN1CCC[C@H]1c1cccnc1` [nicotine, (—)–Nicotine], the “koff-ext (extrapolation to zero [nicotine])” value in the data set on iNicSnFR3a (25°C, PBS) is 2.0 s⁻¹. In addition, the Kd at iNicSnFR3a (read-out: equilibrium-binding constant Kd = koff/kon, stopped-flow) came to 29 µM; at purified iNicSnFR3a [13], 10 ± 2.5 µM. Besides, the fluorescence increases entry is reported as “comparable fluorescence increases” in data set [1] and “only nicotine evoked fluorescence increases” in data set [3]. Also, the “[nicotine] in the ER versus the extracellular value” in [5] was “within twofold; also recorded: less than twofold”. In data set [5], the “time for nicotine to leave the ER after removal from the extracellular solution” value is on record as at most 10 s. The “[ΔF/F0]/[nicotine]” value came to 0.063 ± 0.13 µM⁻¹ in [6] and 0.075 ± 0.019 µM⁻¹ in [12]. Besides, the EC50 with iNicSnFR1 is 250 µM; in [8] (read-out: [nicotine] giving half-ΔFmax/F0), about 20 µM. For the same molecule, the pKa in [7] was 7.5–8; in [7] (listed as Nicotine) it was 7.5–8.1. In data set [7], the logD7.4 was −0.04. Further, the “maximum ΔF/F0” value in data set [8] was 3–4. The “slope [ΔF/F0]/[nicotine]” value in data set [8] ([nicotine] ≤ 5 µM, Fig. 6 F inset) turned out to be 0.087 µM⁻¹. Further, the “nicotine-induced ΔF” value in data set [9] was “no detectable nicotine-induced ΔF”. In addition, the half-time of metabolism in [10] (in humans, ref Benowitz et al., 1991) is listed as about 20 min. The “peak [nicotine] in the plasma and brain of a smoker” value in data set [10] (ref Benowitz et al., 1991, Rollema et al., 2010) is about 1 µM. Also, in data set [11], the diffusion constant was about 1 µm^2/ms. Further, the “time scale of complete response” value in data set [11] (cell in ROI 3, ∼150 µm from the pipette tip) was about 10 s. Also, in data set [11] (cell within 10 µm of the pipette tip), the “time of fluorescence increase” value is under 1 s. Besides, the “decrease in EC50 as the pH is increased from 6.0 to 9.0” value with purified iNicSnFR3a [4] (Fig. 3 I) was about 20 fold. Besides, the “EC50 for nicotine relative to EC50 for N’MeNic” value with purified iNicSnFR3a [4] (pH 6.0 to 9.0, Fig. 3 I) is listed as 1.25- to 2 fold. Further, the ΔFmax/F0 in the data set with purified iNicSnFR3a [4] (pH 7.5) came to 14.5; with purified iNicSnFR3a [4] (pH 9.0), 3.5.

As to `c1cnc2c(c1)O[C@H]1CCN3CC[C@@]1(C2)C3` [dianicline], the “sensitivity of iNicSnFR3a and iNicSnFR3b” value with purified iNicSnFR3a [4] is on record as “less sensitive”.

As usually defined, the half-life is the time in which the quantity being followed falls by half. In the case of `c1cnc2cc3c(cc2n1)[C@@H]1CNC[C@H]3C1` [varenicline], the “inferred Kd relative to nicotine” value on iNicSnFR3a (stopped-flow) is on record as “approximately threefold less”. In addition, the “time for varenicline to leave the ER after leaving the external solution” value in data set [5] (clinically relevant sub-µM concentrations) is recorded as “at most 60 s”. Besides, in data set [14], the “growth and decay phases of the ER varenicline-induced fluorescence” value is “clearly slower”. In addition, in the data set on α4β2 nAChRs [15], the “effect of exposure on α4β2 nAChRs” value is on record as “up-regulates”. The agonist type result in the data set with α4β2 nAChRs [16] (no reference printed) was “partial agonist”; in the data set with α7 nAChRs (no reference printed), “full agonist”. Further, the “potency relative to ACh” value in the data set with α4β2 nAChRs [16] (setting [18]) and in the data set on α7 nAChRs (setting [18]) was “more potent than ACh” in each case. Also, in data set [7], the pKa is given as 9.5–10. Also, the logD7.4 in data set [7] is listed as −1.27. The molecule further registered an EC50 in [17] of 1 to 4 µM. For the same molecule, the half-life in data set [10] (human plasma, ref Faessel et al., 2006) is about 24 h. The same molecule had a Kd on purified iNicSnFR3a [13] of 3.5 µM. For the same molecule, in the data set with purified iNicSnFR3a [4], the “agonist character for iNicSnFR3 fluorescence” value is reported as “highly potent full agonist”. Besides, in the data set on purified iNicSnFR3a [4] (purified iNicSnFR3a), the “varenicline EC50 relative to nicotine” value is “approximately sixfold less”.

As to `C[N+](C)(C)CC(=O)O` [betaine], the “binding to the purified protein” value in data set [2] is “bind to this protein”.

For `c1cncc(OC[C@@H]2CCN2)c1` [A-85380], in the data set with purified iNicSnFR3a [4], the “sensitivity of iNicSnFR3a and iNicSnFR3b” value was “less sensitive”.
